Results as given in ChEMBL document CHEMBL2016554, “Synthesis, biological evaluation and molecular docking studies of 1,3,4-oxadiazole derivatives as potential immunosuppressive agents” (Bioorg Med Chem, 2012).

Assays:
[1] = Immunosuppressive activity in BALB/c mouse lymph node cells assessed as inhibition of concanavalin A-stimulated cell proliferation at 1 uM administered 24 hrs post concanavalin A stimulation and measured 72 hrs after compound dosing by MTT assay; type: functional
Procedure, shortened: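 BALB/c mouse lymph node cells, 5 × 10^5 per well, stimulated with 5 µg/mL ConA for 24 h, then left untreated or given compound at 1 µM for 72 h. MTT added 4 h before the end, formazan dissolved in DMSO, OD570 read. Inhibition = (control OD570 − compound OD570)/control OD570 × 100, with untreated cells as control. Values are means of three experiments.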

[2] = Cytotoxicity against BALB/c mouse lymph node cells at 10 uM after 24 hrs MTT assay
[3] = molecular target: T1, Phosphatidylinositol 4,5-bisphosphate 3-kinase catalytic subunit delta isoform (Homo sapiens, UniProt O00329); assay: Inhibition of PI3Kdelta expressed in cells co-expressing N-terminal His-tagged human p85a using L-alpha-phosphatidylinositol substrate by TLC based phosphor imaging; type: cell-based
T1 sequence (O00329 whole entry): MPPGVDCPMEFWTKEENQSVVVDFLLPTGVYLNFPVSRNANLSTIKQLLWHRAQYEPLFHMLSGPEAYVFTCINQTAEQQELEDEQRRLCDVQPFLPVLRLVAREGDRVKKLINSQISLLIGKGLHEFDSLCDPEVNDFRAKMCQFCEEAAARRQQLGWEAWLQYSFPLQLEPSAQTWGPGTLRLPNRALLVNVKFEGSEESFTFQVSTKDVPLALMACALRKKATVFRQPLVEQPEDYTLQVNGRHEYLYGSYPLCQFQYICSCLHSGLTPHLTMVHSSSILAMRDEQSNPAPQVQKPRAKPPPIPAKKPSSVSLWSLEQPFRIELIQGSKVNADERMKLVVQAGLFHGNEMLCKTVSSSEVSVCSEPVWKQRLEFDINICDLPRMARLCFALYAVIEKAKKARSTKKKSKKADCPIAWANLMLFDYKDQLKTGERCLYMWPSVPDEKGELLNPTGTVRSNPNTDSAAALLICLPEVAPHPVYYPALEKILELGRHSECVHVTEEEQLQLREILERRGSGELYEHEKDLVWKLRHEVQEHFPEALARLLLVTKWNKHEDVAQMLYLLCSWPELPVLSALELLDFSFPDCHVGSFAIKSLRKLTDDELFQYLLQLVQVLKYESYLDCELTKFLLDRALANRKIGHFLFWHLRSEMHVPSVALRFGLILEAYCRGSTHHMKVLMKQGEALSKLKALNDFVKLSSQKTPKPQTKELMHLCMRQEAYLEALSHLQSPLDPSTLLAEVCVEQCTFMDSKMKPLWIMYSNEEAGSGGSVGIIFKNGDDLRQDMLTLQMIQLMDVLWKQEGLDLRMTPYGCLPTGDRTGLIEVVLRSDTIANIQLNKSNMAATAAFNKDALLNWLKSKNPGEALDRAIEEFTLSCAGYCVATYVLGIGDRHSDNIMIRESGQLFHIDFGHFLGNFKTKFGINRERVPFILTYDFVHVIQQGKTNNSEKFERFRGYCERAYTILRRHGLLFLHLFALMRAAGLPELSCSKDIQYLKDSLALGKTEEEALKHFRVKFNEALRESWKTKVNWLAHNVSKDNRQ

[4] = molecular target: Phosphatidylinositol 4,5-bisphosphate 3-kinase catalytic subunit alpha isoform (Mus musculus, UniProt P42337); assay: Inhibition of mouse wild type PI3Kalpha expressed in Sf21 cells co-expressing N-terminal His-tagged human p85a using L-alpha-phosphatidylinositol substrate by TLC based phosphor imaging
[5] = Inhibition of N-terminal His-tagged bovine PI3Kgamma expressed in Sf21 cells using L-alpha-phosphatidylinositol substrate by TLC based phosphor imaging; parameters: species or system Bos taurus
[6] = molecular target: Phosphatidylinositol 4,5-bisphosphate 3-kinase catalytic subunit beta isoform (Homo sapiens, UniProt P42338); assay: Inhibition of human wild type PI3Kbeta expressed in Sf21 cells co-expressing N-terminal His-tagged human p85a using L-alpha-phosphatidylinositol substrate by TLC based phosphor imaging
[7] = Induction of apoptosis in BALB/c mouse concanavalin A-stimulated lymph node cells assessed as late apoptotic cells at 4 uM administered 24 hrs post concanavalin A stimulation and measured 24 hrs after by Annexin-V-FITC/propidium iodide staining based flow cytometry (reference value: 17.49 %); type: functional
[8] = Induction of apoptosis in BALB/c mouse concanavalin A-stimulated lymph node cells assessed as early apoptotic cells at 16 uM administered 24 hrs post concanavalin A stimulation and measured 24 hrs after by Annexin-V-FITC/propidium iodide staining based flow cytometry (reference value: 4.52 %); type: functional
Mus musculus = assay: Induction of apoptosis in BALB/c mouse concanavalin A-stimulated lymph node cells assessed as late apoptotic cells administered 24 hrs post concanavalin A stimulation and measured 24 hrs after by Annexin-V-FITC/propidium iodide staining based flow cytometry; type: functional
[9] = Induction of apoptosis in BALB/c mouse concanavalin A-stimulated lymph node cells assessed as late apoptotic cells at 1 uM administered 24 hrs post concanavalin A stimulation and measured 24 hrs after by Annexin-V-FITC/propidium iodide staining based flow cytometry (reference value: 17.49 %); type: functional
[10] = Induction of apoptosis in BALB/c mouse concanavalin A-stimulated lymph node cells assessed as late apoptotic cells at 16 uM administered 24 hrs post concanavalin A stimulation and measured 24 hrs after by Annexin-V-FITC/propidium iodide staining based flow cytometry (reference value: 17.49 %); type: functional
[11] = Induction of apoptosis in BALB/c mouse concanavalin A-stimulated lymph node cells assessed as early apoptotic cells at 1 uM administered 24 hrs post concanavalin A stimulation and measured 24 hrs after by Annexin-V-FITC/propidium iodide staining based flow cytometry (reference value: 4.52 %); type: functional
[12] = Induction of apoptosis in BALB/c mouse concanavalin A-stimulated lymph node cells assessed as early apoptotic cells at 4 uM administered 24 hrs post concanavalin A stimulation and measured 24 hrs after by Annexin-V-FITC/propidium iodide staining based flow cytometry (reference value: 4.52 %); type: functional

Phosphatidylinositol 4,5-bisphosphate 3-kinase catalytic subunit beta isoform, sequence (P42338 whole entry, canonical isoform): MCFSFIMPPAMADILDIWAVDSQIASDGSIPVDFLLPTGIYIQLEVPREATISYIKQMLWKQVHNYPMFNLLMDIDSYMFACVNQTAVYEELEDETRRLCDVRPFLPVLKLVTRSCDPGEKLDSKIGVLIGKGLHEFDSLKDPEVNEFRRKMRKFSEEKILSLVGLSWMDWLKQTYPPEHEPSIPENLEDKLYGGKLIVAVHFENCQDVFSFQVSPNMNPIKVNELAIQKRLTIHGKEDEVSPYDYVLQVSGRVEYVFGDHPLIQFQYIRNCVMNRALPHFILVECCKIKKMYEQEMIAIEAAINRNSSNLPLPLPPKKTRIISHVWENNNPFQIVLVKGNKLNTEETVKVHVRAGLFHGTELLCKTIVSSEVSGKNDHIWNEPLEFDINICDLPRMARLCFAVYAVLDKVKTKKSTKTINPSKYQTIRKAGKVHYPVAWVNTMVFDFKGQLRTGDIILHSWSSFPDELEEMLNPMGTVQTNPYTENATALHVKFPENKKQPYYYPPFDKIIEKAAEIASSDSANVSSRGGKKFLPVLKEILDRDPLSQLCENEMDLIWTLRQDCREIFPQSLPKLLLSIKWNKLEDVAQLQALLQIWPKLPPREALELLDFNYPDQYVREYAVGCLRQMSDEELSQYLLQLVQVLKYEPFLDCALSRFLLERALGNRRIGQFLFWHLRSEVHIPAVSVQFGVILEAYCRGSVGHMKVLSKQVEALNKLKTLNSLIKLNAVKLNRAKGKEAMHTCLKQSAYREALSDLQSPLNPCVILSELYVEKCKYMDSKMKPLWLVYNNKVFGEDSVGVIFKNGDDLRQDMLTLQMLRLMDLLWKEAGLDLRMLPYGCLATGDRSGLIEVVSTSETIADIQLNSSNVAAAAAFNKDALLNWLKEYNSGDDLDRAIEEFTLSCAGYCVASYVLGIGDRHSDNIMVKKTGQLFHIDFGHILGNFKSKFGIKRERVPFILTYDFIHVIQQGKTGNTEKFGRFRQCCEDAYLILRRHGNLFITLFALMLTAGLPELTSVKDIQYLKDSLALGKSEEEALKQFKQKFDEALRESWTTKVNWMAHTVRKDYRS
Phosphatidylinositol 4,5-bisphosphate 3-kinase catalytic subunit alpha isoform, sequence (P42337 whole entry, canonical isoform): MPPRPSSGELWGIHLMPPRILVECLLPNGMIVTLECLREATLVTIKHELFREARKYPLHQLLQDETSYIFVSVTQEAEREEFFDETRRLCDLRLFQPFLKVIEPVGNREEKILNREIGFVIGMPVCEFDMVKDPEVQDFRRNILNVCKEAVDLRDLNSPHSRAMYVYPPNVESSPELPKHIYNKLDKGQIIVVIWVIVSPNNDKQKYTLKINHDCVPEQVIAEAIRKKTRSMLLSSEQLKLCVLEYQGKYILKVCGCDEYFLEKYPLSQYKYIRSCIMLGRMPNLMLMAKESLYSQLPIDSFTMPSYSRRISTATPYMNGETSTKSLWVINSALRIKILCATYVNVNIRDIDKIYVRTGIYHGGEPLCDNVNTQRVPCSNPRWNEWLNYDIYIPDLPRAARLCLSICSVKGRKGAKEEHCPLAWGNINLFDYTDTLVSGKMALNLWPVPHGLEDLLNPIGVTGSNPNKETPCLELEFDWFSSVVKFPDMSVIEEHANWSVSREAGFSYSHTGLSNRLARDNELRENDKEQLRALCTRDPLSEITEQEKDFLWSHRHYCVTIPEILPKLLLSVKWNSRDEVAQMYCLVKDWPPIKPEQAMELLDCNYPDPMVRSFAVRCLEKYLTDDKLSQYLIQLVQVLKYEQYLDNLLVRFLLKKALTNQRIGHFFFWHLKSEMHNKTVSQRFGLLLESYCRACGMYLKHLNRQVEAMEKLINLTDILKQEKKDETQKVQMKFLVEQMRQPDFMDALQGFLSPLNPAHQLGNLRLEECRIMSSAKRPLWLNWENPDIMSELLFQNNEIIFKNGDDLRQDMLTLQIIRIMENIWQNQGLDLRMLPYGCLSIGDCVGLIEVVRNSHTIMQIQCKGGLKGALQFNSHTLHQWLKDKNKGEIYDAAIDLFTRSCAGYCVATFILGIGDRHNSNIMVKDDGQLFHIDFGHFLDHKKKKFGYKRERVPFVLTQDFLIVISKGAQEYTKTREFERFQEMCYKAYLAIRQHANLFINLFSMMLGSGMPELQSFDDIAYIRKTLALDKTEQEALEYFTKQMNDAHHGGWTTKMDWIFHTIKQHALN

| Structure (SMILES) | inhibition (INH) [1] [%] | OD [2] | also measured |
| --- | --- | --- | --- |
| Cc1ccc(-c2nnc(SCc3cccc([N+](=O)[O-])c3)o2)c(O)c1 | -4.36 | 0.81 |  |
| COc1ccc(-c2nnc(SCc3ccc(F)cc3)o2)c(O)c1 | 29.32 | 0.87 | IC50 [3]: 11.5 µM; IC50 [4]: 31.2 µM; IC50 [5]: 0.98 µM; IC50 [6]: > 100 µM |
| COc1cccc(CSc2nnc(-c3ccc(C)cc3O)o2)c1 | 20.59 | 0.87 | IC50 [3]: > 100 µM; IC50 [4]: 1.97 µM; IC50 [5]: 2.59 µM; IC50 [6]: 13.6 µM |
| O=c1cc(N2CCOCC2)oc2c(-c3ccccc3)cccc12 [LY-294002] |  |  | IC50 [3]: 0.57 µM |
| COc1ccc(-c2nnc(SCc3cccc([N+](=O)[O-])c3)o2)c(O)c1 | 19.33 | 0.86 | IC50 [3]: 29.7 µM; IC50 [4]: 17.9 µM; IC50 [5]: 2.47 µM; IC50 [6]: > 100 µM |
| COc1ccc(-c2nnc(SCc3ccc(Cl)cc3)o2)c(O)c1 | 11.96 | 0.87 |  |
| C/C=C/C[C@@H](C)[C@@H](O)[C@H]1C(=O)N[C@@H](CC)C(=O)N(C)CC(=O)N(C)[C@@H](CC(C)C)C(=O)N[C@@H](C(C)C)C(=O)N(C)[C@@H](CC(C)C)C(=O)N[C@@H](C)C(=O)N[C@H](C)C(=O)N(C)[C@@H](CC(C)C)C(=O)N(C)[C@@H](CC(C)C)C(=O)N(C)[C@@H](C(C)C)C(=O)N1C [CYCLOSPORINE] | 69.77 |  |  |
| Cc1ccc(-c2nnc(SCc3ccccc3)o2)c(O)c1 | 9.08 | 0.86 |  |
| COc1ccc(-c2nnc(SCc3ccccc3[N+](=O)[O-])o2)c(O)c1 | 3.96 | 0.91 |  |
| Cc1ccc(C(=O)O)c(O)c1 | 3.52 |  |  |
| COc1ccc(-c2nnc(SCc3ccc(C)cc3)o2)c(O)c1 | 6.29 | 0.9 |  |
| Cc1ccc(-c2nnc(SCc3ccc(F)cc3)o2)c(O)c1 | 4.5 | 0.82 |  |
| Cc1ccc(CSc2nnc(-c3ccc(C)cc3O)o2)cc1 | 11.42 | 0.65 |  |
| COc1ccc(-c2nnc(SCc3ccccc3Cl)o2)c(O)c1 | 17.36 | 0.89 |  |
| Cc1ccc(-c2nnc(SCc3ccc([N+](=O)[O-])cc3)o2)c(O)c1 | 38.76 | 0.89 | Activity [7]: 27.4%; Activity [8]: 2.16%; IC50 [3]: 25.6 µM; IC50 [4]: 54.9 µM; Activity (Mus musculus): Dose-dependent effect; IC50 [5]: 0.31 µM; Activity [9]: 26.59%; Activity [10]: 96.35%; IC50 [6]: > 100 µM; Activity [11]: 6.26%; Activity [12]: 6.69% |
| COc1ccc(-c2nnc(SCc3cccc(C)c3)o2)c(O)c1 | 16.28 | 1.12 |  |
| Cc1ccc(-c2nnc(SCc3ccccc3F)o2)c(O)c1 | -6.92 | 0.82 |  |
| Cc1ccc(-c2nnc(SCc3cccc(Cl)c3)o2)c(O)c1 | -0.72 | 0.7 |  |
| Cc1ccc(-c2nnc(SCc3ccccc3Cl)o2)c(O)c1 | 8.99 | 0.79 |  |
| Cc1ccc(-c2nnc(SCc3ccccc3[N+](=O)[O-])o2)c(O)c1 | 11.42 | 0.74 |  |
| COc1ccc(-c2nnc(SCc3ccccc3F)o2)c(O)c1 | 34.35 | 0.79 | IC50 [3]: 19 µM; IC50 [4]: 33.9 µM; IC50 [5]: 0.59 µM; IC50 [6]: 51.8 µM |
| COc1ccc(-c2nnc(SCc3ccc([N+](=O)[O-])cc3)o2)c(O)c1 | 14.39 | 0.83 |  |
| COc1ccc(-c2nnc(SCc3cccc(Cl)c3)o2)c(O)c1 | 22.03 | 0.9 | IC50 [3]: > 100 µM; IC50 [4]: 15.4 µM; IC50 [5]: 1.87 µM; IC50 [6]: 43.7 µM |
| Cc1ccc(-c2nnc(SCc3ccc(Cl)cc3)o2)c(O)c1 | 13.4 | 0.75 |  |
| COc1ccc(-c2nnc(SCc3ccccc3)o2)c(O)c1 | 4.5 | 0.81 |  |
| COc1ccc(CSc2nnc(-c3ccc(OC)cc3O)o2)cc1 | 11.33 | 0.75 |  |
| COc1ccc(CSc2nnc(-c3ccc(C)cc3O)o2)cc1 | 13.67 | 0.83 |  |
| Cc1cccc(CSc2nnc(-c3ccc(C)cc3O)o2)c1 | 5.22 | 0.8 |  |
| COc1ccc(C(=O)O)c(O)c1 [4-METHOXYSALICYLIC ACID] | 7.34 |  |  |
| COc1cccc(CSc2nnc(-c3ccc(OC)cc3O)o2)c1 | 11.06 | 0.71 |  |
